From ChEMBL document CHEMBL2385064, “Selective CB2 agonists with anti-pruritic activity: discovery of potent and orally available bicyclic 2-pyridones” (Bioorg Med Chem, 2013)
pIC50, pKi: −log10 of the molar value. Activity calls are given as the source filed them. The calls are words filed in the database; no cut-off is given here.

Experiments:
Cannabinoid receptor 2 [1] = target: T1, Cannabinoid receptor 2 (Homo sapiens, UniProt P34972); assay: Displacement of [3H]-CP-55,940 from human CB2 receptor expressed in CHO cell membranes
T1 sequence (P34972 whole entry): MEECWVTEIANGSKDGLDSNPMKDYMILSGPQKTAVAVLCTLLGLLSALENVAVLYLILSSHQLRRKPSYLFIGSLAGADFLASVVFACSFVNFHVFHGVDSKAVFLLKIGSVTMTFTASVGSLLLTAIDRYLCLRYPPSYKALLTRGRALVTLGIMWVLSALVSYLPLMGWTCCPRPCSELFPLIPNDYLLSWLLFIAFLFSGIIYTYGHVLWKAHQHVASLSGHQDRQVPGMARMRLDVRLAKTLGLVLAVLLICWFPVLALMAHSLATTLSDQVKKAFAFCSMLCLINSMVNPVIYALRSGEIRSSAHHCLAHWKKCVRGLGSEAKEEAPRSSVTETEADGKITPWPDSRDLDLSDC
How it was run: (§1)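 Competition binding against [3H]-CP-55,940 on membranes from CHO cells stably expressing recombinant human CB1 or CB2. Between-day coefficient of variation is 0.24 for CB1 and 0.53 for CB2.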

[2] = target: Cannabinoid receptor 2 (Mus musculus) (UniProt P47936); assay: Displacement of [3H]-CP-55,940 from mouse spleen CB2 receptor expressed in CHO cell membranes
Sequence of Cannabinoid receptor 2 (Mus musculus) (P47936 whole entry): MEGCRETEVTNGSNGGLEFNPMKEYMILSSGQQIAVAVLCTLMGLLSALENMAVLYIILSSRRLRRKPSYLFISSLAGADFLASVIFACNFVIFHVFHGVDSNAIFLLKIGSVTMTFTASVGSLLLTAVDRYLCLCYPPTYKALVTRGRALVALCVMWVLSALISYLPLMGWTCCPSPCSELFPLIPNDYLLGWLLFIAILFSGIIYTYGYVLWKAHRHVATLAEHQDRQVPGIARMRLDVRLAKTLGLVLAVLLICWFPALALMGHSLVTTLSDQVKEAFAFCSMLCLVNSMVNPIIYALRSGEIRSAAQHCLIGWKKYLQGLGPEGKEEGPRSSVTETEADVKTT

[3] = Half life in mouse at 1 mg/kg, iv; type: ADME, organism-based; parameters: dose 1 mg/kg, route intravenous; conditions: in vivo
[4] = Total plasma clearance in mouse at 1 mg/kg, iv; type: ADME, organism-based; parameters: dose 1 mg/kg, route intravenous
[5] = Volume of distribution at steady state in mouse at 1 mg/kg, iv; type: ADME, organism-based; parameters: dose 1 mg/kg, route intravenous; conditions: in vivo, read-out: Vdss
Homo sapiens = species on record: Homo sapiens; assay: Selectivity ratio of Ki for human CB1 receptor to Ki for human CB2 receptor
Cannabinoid receptor 2 [6] = target: T1, Cannabinoid receptor 2; assay: Agonist activity at human CB2 receptor expressed in CHO cells assessed as inhibition of forskolin-induced cAMP production at 0.02 uM relative to control; type: functional, cell-based
How it was run: (§2)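 Forskolin-induced cAMP production measured in human CB2-expressing CHO cells. Emax is the maximum inhibition rate of cAMP production at the indicated concentration.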

Cannabinoid receptor 2 [7] = target: T1, Cannabinoid receptor 2; assay: Agonist activity at human CB2 receptor expressed in CHO cells assessed as inhibition of forskolin-induced cAMP production; type: functional, cell-based
How it was run: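 Functional readout is inhibition of forskolin-evoked cAMP accumulation in CHO cells expressing human CB2. IC50 determined from more than four duplicate assay points. Between-day coefficient of variation is 0.63.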

Cannabinoid receptor 2 [8] = target: T1, Cannabinoid receptor 2; assay: Agonist activity at human CB2 receptor expressed in CHO cells assessed as inhibition of forskolin-induced cAMP production at 2 uM relative to control; type: functional, cell-based; how it was run: as §2
Cannabinoid receptor 1 = Cannabinoid receptor 1 (Homo sapiens, UniProt P21554); assay: Displacement of [3H]-CP-55,940 from human CB1 receptor expressed in CHO cell membranes; how it was run: as §1
Sequence of Cannabinoid receptor 1 (P21554 whole entry): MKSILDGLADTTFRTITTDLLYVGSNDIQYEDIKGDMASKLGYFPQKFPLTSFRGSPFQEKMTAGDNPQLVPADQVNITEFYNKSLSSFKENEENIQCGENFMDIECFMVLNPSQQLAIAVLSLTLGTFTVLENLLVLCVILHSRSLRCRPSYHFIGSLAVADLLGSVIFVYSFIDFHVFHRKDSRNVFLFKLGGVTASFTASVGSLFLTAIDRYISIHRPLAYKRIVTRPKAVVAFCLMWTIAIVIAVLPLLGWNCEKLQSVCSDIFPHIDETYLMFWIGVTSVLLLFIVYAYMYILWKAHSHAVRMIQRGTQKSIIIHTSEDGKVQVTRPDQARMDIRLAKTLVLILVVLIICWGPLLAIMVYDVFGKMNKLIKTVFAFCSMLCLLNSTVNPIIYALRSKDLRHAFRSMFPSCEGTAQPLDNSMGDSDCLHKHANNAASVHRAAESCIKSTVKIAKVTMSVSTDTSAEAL

Cannabinoid receptor 2 [9] = target: T1, Cannabinoid receptor 2; assay: Agonist activity at human CB2 receptor expressed in CHO cells assessed as inhibition of forskolin-induced cAMP production at 0.2 uM relative to control; type: functional, cell-based; how it was run: as §2
Mus musculus [10] = assay: Toxicity in po dosed ICR mouse assessed as decrease in locomotor activity at 100 mg/kg, po; type: organism-based; parameters: dose 100 mg/kg, route oral; conditions: in vivo
Mus musculus [11] = assay: Oral bioavailability in mouse at 30 mg/kg; type: ADME, organism-based; conditions: in vivo
Mus musculus [12] = assay: Antipruritic activity in ICR mouse assessed as inhibition of compound 48/80-induced scratching-behavior at 100 mg/kg, po administered once before challenge relative to control; type: functional
How it was run: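 Female ICR mice had their backs clipped. Compound was given orally once (n = 6) in sesame oil or 0.5% methylcellulose. Scratching bouts at the site by hind paws were counted for 30 min. Result compared with the vehicle group by Dunnett's t-test (p<0.05).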

[13] = Cmax in mouse at 30 mg/kg, po; type: ADME, organism-based; parameters: dose 30 mg/kg, route oral; conditions: in vivo
Mus musculus [14] = assay: AUC in mouse at 30 mg/kg, po; type: ADME, organism-based, Plasma; parameters: dose 30 mg/kg, route oral; conditions: in vivo
[15] = Half life in mouse at 2 mg/kg, iv; type: ADME, organism-based; parameters: dose 2 mg/kg, route intravenous; conditions: in vivo
[16] = Volume of distribution at steady state in mouse at 2 mg/kg, iv; type: ADME, organism-based; parameters: dose 2 mg/kg, route intravenous; conditions: in vivo, read-out: Vdss

SMILES | pKi (Cannabinoid receptor 2 [1]) | Ratio Ki (Homo sapiens) | pKi (Cannabinoid receptor 1) | also measured
CCCCn1c2c(cc(C(=O)NCc3ccccc3)c1=O)COCC2 | 6.69 | – | – | –
CCCCn1c2c(cc(C(=O)NC3CCCCC3)c1=O)CCCCCC2 | – | 95 | – | Activity [2]: Active; half-life [3]: 18 min; clearance [4]: 35 mL/min/kg; Vd [5]: 0.89 L/kg; Emax (Cannabinoid receptor 2 [6]): 98%; pIC50 (Cannabinoid receptor 2 [7]): > 9.70
CCCCn1c2c(cc(C(=O)NC(C)(C)c3ccccc3)c1=O)CCCCCC2 | – | – | – | pIC50 (Cannabinoid receptor 2 [7]): 9.70
CCCCn1c2c(cc(C(=O)NC(C)C)c1=O)CCCCCC2 | 8.40 | 148 | 6.23 | Emax (Cannabinoid receptor 2 [8]): 92%; pIC50 (Cannabinoid receptor 2 [7]): 8.60
CCCCn1c(C)c(C)cc(NC(=O)Nc2ccccc2)c1=O | < 5.30 | – | – | –
O=C(NCc1ccccc1)c1cc2c(n(CCCN3CCOCC3)c1=O)CCCCCC2 | 6.68 | – | – | –
CCCCn1c(CC)c(C)cc(C(=O)NCc2ccccc2)c1=O | 7.70 | 16 | 6.49 | –
CCCCn1c(C)c(C)cc(NS(=O)(=O)c2ccccc2)c1=O | < 5.30 | – | – | –
CCCCn1c(C)c(C)cc(C(=O)NCc2ccccc2)c1=O | 7.18 | – | 6.22 | –
CCCCn1c2c(cc(C(=O)NC3CCN(C)CC3)c1=O)CCCCCC2 | 6.83 | – | – | –
CC(C)CCn1c2c(cc(C(=O)NCc3ccccc3)c1=O)CCCCCC2 | 9.05 | 10 | 8.05 | –
CCCCn1c2c(cc(C(N)=O)c1=O)CCCCCC2 | 7.40 | > 125 | < 5.30 | –
CCCCn1c2c(cc(C(=O)NCCc3ccccc3)c1=O)CCCCCC2 | – | 568 | – | Emax (Cannabinoid receptor 2 [9]): 98%
CCCCn1c2c(cc(C(=O)NCc3ccccc3)c1=O)CCC2 | 7.80 | 8.9 | 6.84 | Emax (Cannabinoid receptor 2 [8]): 83%
CCCCn1c2c(cc(C(=O)NCc3ccccc3)c1=O)CCCC2 | 7.77 | 44 | 6.13 | Emax (Cannabinoid receptor 2 [8]): 76%; pIC50 (Cannabinoid receptor 2 [7]): 7.77
CCCCn1c2c(cc(C(=O)NCc3ccccc3)c1=O)CCCCCC2 | – | 593 | – | Activity [2]: Active; Activity (Mus musculus [10]): Non-toxic; F (Mus musculus [11]): 25%; inhibition in vivo at 100 mg/kg (Mus musculus [12]): 81%; Cmax [13]: 168 ng/mL; AUC (Mus musculus [14]): 390 ng·h/mL; half-life [15]: 16.8 min; Vd [16]: 2.29 L/kg; Emax (Cannabinoid receptor 2 [9]): 100%
